E-sel inducer – E-selectin induction on HUVECs | P16581 | HUVEC E-selectin immunofluorescence imaging; normalized: neutral wells 0, TNF-alpha wells 100 | activation, % at 7.58 µM | 0.37% of 260,000 active;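 active = mean E-selectin-positive cell signal at least 10% of the positive control, reached in at least 60% of replicates, without over 20% cell loss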
Target sequence (P16581 whole entry, looked up): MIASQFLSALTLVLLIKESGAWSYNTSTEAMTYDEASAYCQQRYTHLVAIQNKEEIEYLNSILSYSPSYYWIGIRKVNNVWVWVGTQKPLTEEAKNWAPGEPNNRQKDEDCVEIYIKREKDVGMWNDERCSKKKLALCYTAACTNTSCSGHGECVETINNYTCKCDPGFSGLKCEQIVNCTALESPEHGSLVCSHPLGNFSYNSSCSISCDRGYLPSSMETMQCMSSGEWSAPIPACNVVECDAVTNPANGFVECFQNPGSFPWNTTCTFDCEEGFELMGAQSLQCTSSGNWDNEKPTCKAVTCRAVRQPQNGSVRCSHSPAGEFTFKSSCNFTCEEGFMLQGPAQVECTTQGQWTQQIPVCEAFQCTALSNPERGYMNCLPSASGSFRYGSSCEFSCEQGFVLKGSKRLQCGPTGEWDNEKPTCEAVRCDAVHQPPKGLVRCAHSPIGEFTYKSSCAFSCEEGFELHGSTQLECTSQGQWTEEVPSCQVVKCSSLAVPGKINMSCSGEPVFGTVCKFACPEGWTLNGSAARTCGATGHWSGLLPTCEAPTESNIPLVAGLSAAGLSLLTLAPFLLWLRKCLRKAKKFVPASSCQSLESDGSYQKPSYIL
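material = human umbilical vein endothelial cells (HUVEC), E-selectin induction | quantity = 3,000 cells/well | medium = EGM-2 growth medium on 0.1% gelatin-coated wells | technique = immunofluorescence imaging | read-out basis = % PE-positive cells | control set = TNF-alpha positive control, DMSO neutral control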
Xi reactivation – X-chromosome reactivation activator; 0.055% of 360,000 active; activation, % at 7.58 µM; XiGFP mouse fibroblasts, % GFP-positive cells imaging, 3 d; cells co-treated with 5-aza-dC sensitizer; scaled so ellipticine positive control = 100%;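 active = mean normalized replicate activation at least 10% and every replicate at or above 10%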
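Assay system – SV40-immortalized XiGFP fibroblast cells, line 68-5-11 · Buffer or medium – DMEM supplemented with 5-aza-dC as sensitizing agent · Dosing – one concentration, pinned · Benchmarks – positive control ellipticine, 6 µM final · Times – 3 days compound exposure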
Of the large screens only hits and unclear results are named; the others gave an inactive call. This excerpt belongs to a sample that is enriched for hits.

O=C(C1=NN[C@@H]2C(=O)N(c3ccccc3C(F)(F)F)C(=O)[C@H]12)c1cnccn1	E-sel inducer 27.2
O=C(C[C@@H]1C[C@@H]2c3cc(NC(=O)c4cccnc4)ccc3O[C@@H]2[C@H](CO)O1)NCc1ccncc1	none
COc1ccc2c3c(n(C)c2c1)[C@H](CO)N(CC1CC1)CC31CCN(C(C)=O)CC1	none (no result: E-sel inducer)
CO[C@H]1CN(C)C(=O)c2ccc(NC(=O)C3CC3)cc2OC[C@@H](C)N(Cc2cccc(F)c2)C[C@@H]1C	none
Cc1ccc(S(=O)(=O)N(C)C[C@H]2Oc3ccc(N(C)C)cc3C(=O)N([C@H](C)CO)C[C@@H]2C)cc1	none
Cc1noc(C)c1S(=O)(=O)Nc1ccc2c(c1)C(=O)N([C@@H](C)CO)C[C@@H](C)[C@@H](CN(C)C(=O)Nc1ccc(F)cc1)O2	none
C[C@H]1CN([C@@H](C)CO)C(=O)c2cc(NC(=O)CCN3CCOCC3)ccc2O[C@@H]1CN(C)Cc1ccncc1	E-sel inducer 362
Cc1ccc(S(=O)(=O)Nc2ccc3c(c2)C(=O)N([C@H](C)CO)C[C@@H](C)[C@H](CN(C)C(=O)NC2CCCCC2)O3)cc1	none
COc1cc(/C=N/NC(=O)c2ccc(COc3ccccc3Cl)o2)cc(Br)c1O	none (no result: E-sel inducer)
C[C@H](CO)N1C[C@H](C)[C@@H](CN(C)Cc2ccncc2)Oc2ccc(NC(=O)CCN3CCOCC3)cc2C1=O	none
O=S(=O)(Nc1ncccn1)c1ccc(NC(=S)N2CCN(c3cccc(C(F)(F)F)c3)CC2)cc1	none
COc1cc2ccccc2nn1	none
CNC[C@@H]1Oc2c(NC(=O)NC(C)C)cccc2C(=O)N(C)C[C@@H]1C	none (no result: E-sel inducer)
COc1ccc(CN(C)C[C@@H]2Oc3ccc(NC(=O)Nc4ccc(F)cc4)cc3CC(=O)N([C@H](C)CO)C[C@H]2C)cc1	E-sel inducer 82.6
COc1ccc(CNc2ncnc3c2[nH]c2cc(OC)c(OC)cc23)cc1	E-sel inducer 66.9
COc1cc(/C=C/C(=O)OCC(=O)Nc2ccc(Cl)cn2)ccc1O	E-sel inducer 47
COc1ccccc1/C=N\NC(=O)c1ccc(COc2ccc(C)c(C)c2)o1	E-sel inducer 48
COc1ccc2c3c([nH]c2c1)[C@@H](CO)N(C(=O)c1ccc(F)cc1)CC31CN(C(=O)CC2CC2)C1	none
C[C@@H]1CN([C@H](C)CO)C(=O)c2cccc(NC(=O)C3CC3)c2O[C@@H]1CN(C)CC1CCCCC1	none
O=C(CN1C(=O)c2cccc3cccc(c23)C1=O)NCCCO	E-sel inducer 63
Cc1ccc(S(=O)(=O)N(C)C[C@@H]2Oc3ccc(N(C)C)cc3C(=O)N([C@H](C)CO)C[C@H]2C)cc1	E-sel inducer 36.4
C[C@H]1CN([C@@H](C)CO)C(=O)c2cc(NC(=O)CCN3CCOCC3)ccc2O[C@H]1CN(C)Cc1ccc(C(F)(F)F)cc1	none
COc1cccc(C2c3c(oc4ccccc4c3=O)C(=O)N2CCCN2CCOCC2)c1OC (stereo not given)	E-sel inducer 45.9 (no result: Xi reactivation)
CO[C@@H]1CN(C)C(=O)c2cc(NS(=O)(=O)CC(F)(F)F)ccc2OC[C@H](C)N(C(=O)NC(C)C)C[C@@H]1C	none
COc1ccc(CNc2ncnc3c2[nH]c2ccccc23)cc1	none (no result: E-sel inducer)
COc1cccc(NC(=O)c2ccc(OC(F)(F)F)cc2)c1	E-sel inducer 42
N#CC(C#N)=C1C=CC=CN1/C(=C\c1ccco1)C(=O)c1ccc(-c2ccccc2)cc1	Xi reactivation 15.1 (no result: E-sel inducer)
O=S(=O)(Nc1cccc(S(=O)(=O)N2CCCC2)c1)c1cccs1	E-sel inducer 116
O=S(=O)(Nc1cccc(S(=O)(=O)N2CCCC2)c1)c1ccc(Cl)s1	none
CCC(=O)N(C)C[C@@H]1Oc2cc(C3=CCCCC3)ccc2S(=O)(=O)N([C@H](C)CO)C[C@@H]1C	none
CO[C@@H]1CN(C)C(=O)c2ccc(NC(=O)CC(F)(F)F)cc2OC[C@@H](C)N(C(=O)C2CC2)C[C@@H]1C	none
CCCCC(=O)N/N=C/c1ccc(-c2ccc([N+](=O)[O-])cc2)o1	none (no result: E-sel inducer)
COc1ccc(CN(C)C[C@@H]2Oc3ccc(NC(=O)Nc4ccc(F)cc4)cc3CC(=O)N([C@H](C)CO)C[C@@H]2C)cc1	E-sel inducer 75.7
Cn1cc(-c2ccccc2C(N)=O)c(=O)c2cc(Cl)ccc21	none
C[C@@H]1CN(C)C(=O)c2cccc(N(C)C)c2O[C@@H]1CN(C)C	none (no result: E-sel inducer)
Cc1noc(C)c1S(=O)(=O)N(C)C[C@@H]1Oc2ccc(NC(=O)Nc3ccc(F)cc3)cc2CC(=O)N([C@@H](C)CO)C[C@@H]1C	E-sel inducer 50.6
Cc1ccc(-n2c(=S)sc3c(=O)n(-c4ccccc4C)c(SCC(=O)O)nc32)cc1C	none
C[C@H](CO)N1C[C@H](C)[C@H](CN(C)C(=O)Nc2ccccc2)OCCCC[C@H](C)Oc2ccc(NC(=O)Nc3ccc(C(F)(F)F)cc3)cc2C1=O	none
C[C@@H]1CN([C@H](C)CO)C(=O)c2cc(NC(=O)CCN3CCOCC3)ccc2O[C@@H]1CN(C)Cc1ccncc1	E-sel inducer 36
C[C@H](CO)N1C[C@H](C)[C@H](CN(C)C(=O)C2CCC2)Oc2ncc(-c3ccncc3)cc2C1=O	none
CC(=O)N1[C@@H]2CN(CC3CC3)C[C@H]1C2c1ccc(Br)cc1 (stereo not given in full)	none (no result: E-sel inducer)
Cc1ccc2nc(NC(=O)CSc3ncnc4c3oc3ccccc34)sc2c1	E-sel inducer 82
C[C@@H]1CN([C@H](C)CO)C(=O)c2cccc(NS(=O)(=O)c3cn(C)cn3)c2O[C@H]1CN(C)Cc1ccncc1	none
COc1ccc2c3c([nH]c2c1)[C@H](CO)N(C)CC31CN(C(=O)Nc2c(C)noc2C)C1	none (no result: E-sel inducer)
CC1=CC2=NC(=O)CC(C)(C(=O)N(CC(=O)NC3CCCC3)Cc3ccccc3)N2C=C1 (stereo not given)	E-sel inducer 41
CC(C)(C)NC(=S)N/N=C\c1ccc(-c2ccc([N+](=O)[O-])cc2)o1	Xi reactivation 66.4 (no result: E-sel inducer)
CCC(=O)N1CC(=O)N2[C@H](CO)[C@@H](c3ccc(C#CC(C)C)cc3)[C@H]2C1	none (no result: E-sel inducer)
COc1cccc(NC(=O)c2ccccc2)c1	none
C[C@@H]1CN(C)C(=O)c2cc(N)ccc2O[C@@H]1CN(C)C(=O)OC(C)(C)C	none (no result: E-sel inducer)
NC(=S)Nc1cccc2[nH]ncc12	none
C[C@H](CO)N1C[C@H](C)[C@H](CN(C)Cc2ccc(Cl)c(Cl)c2)Oc2c(NS(=O)(=O)c3cn(C)cn3)cccc2C1=O	E-sel inducer 38
C[C@H](CO)N1C[C@H](C)[C@H](CN(C)Cc2ccncc2)Oc2ccc(NC(=O)CCN3CCOCC3)cc2C1=O	none
C[C@H]1CN([C@@H](C)CO)S(=O)(=O)c2ccc(-c3ccc(C(=O)N(C)C)cc3)cc2O[C@@H]1CN(C)C(=O)C1CC1	none
C[C@H]1CN([C@@H](C)CO)S(=O)(=O)c2ccc(C#CC3CC3)cc2O[C@@H]1CN(C)Cc1cncnc1	none
O=C(C1=NN[C@@H]2C(=O)N(c3cccc(F)c3)C(=O)[C@H]12)c1cnccn1	none (no result: E-sel inducer)
COc1cccc(-c2cn(CC[C@@H]3CC[C@@H](NS(=O)(=O)Cc4ccccc4)[C@H](CO)O3)nn2)c1	none
C[C@H]1CN(C)C(=O)c2cccc(N(C)C)c2O[C@H]1CN(C)S(C)(=O)=O	none (no result: E-sel inducer)
CC(=O)N1[C@@H]2CN(CC(F)(F)F)C[C@H]1C2c1ccc(Br)cc1 (stereo not given in full)	none (no result: E-sel inducer)
